Measured values from different studies.
Each line is one published result; the experiments were not run side by side.

| Structure (SMILES) | tested on | read-out | technique | strain | time | measurement | value |
| --- | --- | --- | --- | --- | --- | --- | --- |
| CC(C)(C)OC(=O)N1CCN(c2cc(C(=O)NCC(=O)O)ccc2NC(=O)c2cc(Br)c(Br)[nH]2)CC1 | Enterococcus faecium | microbial growth | broth dilution | ATCC35667 |  | MIC | > 32 µg/mL |
| Nc1ccc(/C=C/C(=O)N2CCc3c(oc4c(-c5ccc(F)cc5)cc(-c5ccc(C(=O)N6C[C@@H]7[C@H](C6)C7(F)F)nn5)cc34)C2)cn1 | CFPAC-1 | cell growth or viability | CCK-8 |  | 72 h | IC50 | > 20 µM |
| Cc1cc(C)c(C#N)c(NCC(=O)c2ccc(F)cc2)n1 | Trypanosoma brucei | parasite growth | resazurin |  |  | EC50 | > 64 µM |
| Cc1[nH]c(C(=O)Nc2ccc(C(=O)NCC(=O)O)cc2N2CC[C@@H](NC(=O)OC(C)(C)C)C2)c(Cl)c1Cl | Enterococcus faecium | microbial growth | broth dilution | ATCC35667 |  | MIC | > 32 µg/mL |
| Cc1cc(C)c(C#N)c(SCC(=O)c2ccccn2)n1 | Trypanosoma brucei | parasite growth | resazurin |  |  | EC50 | > 64 µM |
| N=C(N)c1ccc(OCCCCCOc2ccc(C(=N)N)cc2)cc1 | Trypanosoma brucei | parasite growth | resazurin |  | 72 h | EC50 | 0.005 µM |
| Cc1cc(C)c(C#N)c(SCC(=O)Nc2ccccc2)n1 | Trypanosoma brucei | parasite growth | resazurin |  |  | EC50 | > 64 µM |
| NNC(=O)c1cn(Cc2ccccc2)c2ccc(Oc3ccccc3)cc2c1=O | Trypanosoma brucei | parasite growth | resazurin |  | 72 h | EC50 | 0.43 µM |
| COc1ccnc(SCC(=O)c2ccccc2)c1C#N | Trypanosoma brucei | parasite growth | resazurin |  |  | EC50 | > 64 µM |
| Cc1[nH]c(C(=O)Nc2ccc(C(=O)NCc3n[nH]c(=O)o3)cc2N2CCNCC2)c(Cl)c1Cl.Cl | Enterococcus faecium | microbial growth | broth dilution | ATCC35667 |  | MIC | > 32 µg/mL |
| C=CC(=O)NC1CCN(c2ncc3ncnc(Nc4ccc(Oc5ccc6c(c5)ncn6C)c(C)c4)c3n2)CC1 | HCC95 | cell growth or viability |  |  |  | EC50 | 2.07 µM |
| Cl.N[C@@H]1CCN(c2cc(C(=O)NCC(=O)O)ccc2NC(=O)c2cc(Br)c(Br)[nH]2)C1 | Enterococcus faecium | microbial growth | broth dilution | ATCC35667 |  | MIC | > 32 µg/mL |
| Nc1ccc(/C=C/C(=O)N2CCc3c(oc4c(-c5ccc(F)cc5)cc(-c5ccc(C(=O)N6CCC(F)(F)CC6)nn5)cc34)C2)cn1 | CFPAC-1 | cell growth or viability | CCK-8 |  | 72 h | IC50 | > 20 µM |
| Cc1[nH]c(C(=O)Nc2ccc(C(=O)NCC(=O)O)cc2N2CC[C@H](N)C2)c(Cl)c1Cl.Cl | Enterococcus faecium | microbial growth | broth dilution | ATCC35667 |  | MIC | > 32 µg/mL |
| O=C(O)c1ccc2c(c1)nc(Nc1cccc(Cl)c1)c1ccncc12 | SK-MES-1 | cell growth or viability | crystal violet |  | 48 h | IC50 | 4.6 µM |
